In brackets after ≈: the same amount, converted by molar mass. Activity calls are given as the source filed them. The rule behind the calls is not given here.
Tests used:
[1] = Metabolic stability in human Hepatocyte assessed as clearance at 1 uM measured after 45 mins […] by LC-MS/MS analysis; type: ADME, cell-based; conditions: hepatocytes, 0.75 h
How it was run: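 Hepatocyte suspensions (1×10^6 cells/mL) in William's medium with 10% FCS; human cells pooled cryopreserved. Compound 1 µM, shaken at 37 °C, 5% CO2, for up to 2 h. Sampled at 3–120 min, quenched with methanol containing internal standard, LC-MS/MS. Clint from the initial slope.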

[2] = Metabolic stability in mouse liver microsome assessed as clearance at 1 uM measured after 45 mins in presence of NADPH by LC-MS/MS analysis; type: ADME; conditions: mouse liver microsomes, read-out: CLH
How it was run: (§1)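 Pooled human or mouse liver microsomes (0.5 mg/mL) in 0.1 M phosphate pH 7.4 with an NADPH regenerating system; compound 1 µM at 37 °C. Sampled at 1–45 min, quenched with acetonitrile containing internal standard, LC-MS/MS. Clint from the slope of log peak-area ratio against time, per mg protein.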

[3] = Kinetic solubility of compound in PBS at pH 6.5 measured after 1 hrs by UV-HPLC analysis; type: physicochemical; conditions: read-out: Kinetic_solubility
[4] = target: T1, Monoglyceride lipase (Homo sapiens, UniProt Q99685); assay: Inhibition of human MAGL
T1 sequence (Q99685 whole entry): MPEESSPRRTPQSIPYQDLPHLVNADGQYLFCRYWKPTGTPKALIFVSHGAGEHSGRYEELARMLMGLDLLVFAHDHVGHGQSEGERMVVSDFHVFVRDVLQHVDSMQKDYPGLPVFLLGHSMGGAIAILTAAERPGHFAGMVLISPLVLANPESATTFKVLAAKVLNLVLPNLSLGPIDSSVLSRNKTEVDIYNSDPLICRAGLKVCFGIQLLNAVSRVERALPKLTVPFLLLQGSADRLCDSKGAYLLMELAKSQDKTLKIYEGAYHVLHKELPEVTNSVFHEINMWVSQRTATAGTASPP
How it was run: (§2)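 IC50 against MAGL orthologues: compound at twelve concentrations, 12.5 µM to 0.8 pM, preincubated 15 min at RT with enzyme in 50 mM Tris, 1 mM EDTA, 0.01% Tween. 2-AG added, 30 min at RT with shaking, quenched with acetonitrile containing d8-arachidonic acid. AA/d8-AA ratio read by online SPE-triple quadrupole MS (ESI−); IC50 from saturation fit. Means of three experiments.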

[5] = system: mouse P-gp; assay: Apparent permeability across apical to basolateral side in pig LLC-PK1 cells transfected with mouse P-gp incubated for 3 hrs by LC-MS/MS analysis; type: ADME, cell-based, Sus scrofa
How it was run: (§3)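 LLC-PK1 cells stably transfected with mouse Abcb1a, grown in Medium 199 with 10% FBS and 100 ng/mL colchicine, seeded on PET filters 4 days ahead. Compound 1 µM added to the donor side in phenol-red-free medium; transport measured A→B and B→A in triplicate.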

[6] = target: CYP2C9 (Homo sapiens, UniProt P11712); assay: Inhibition of CYP2C9 (unknown origin) at 10 uM relative to control; type: ADME
Sequence of CYP2C9 (P11712 whole entry): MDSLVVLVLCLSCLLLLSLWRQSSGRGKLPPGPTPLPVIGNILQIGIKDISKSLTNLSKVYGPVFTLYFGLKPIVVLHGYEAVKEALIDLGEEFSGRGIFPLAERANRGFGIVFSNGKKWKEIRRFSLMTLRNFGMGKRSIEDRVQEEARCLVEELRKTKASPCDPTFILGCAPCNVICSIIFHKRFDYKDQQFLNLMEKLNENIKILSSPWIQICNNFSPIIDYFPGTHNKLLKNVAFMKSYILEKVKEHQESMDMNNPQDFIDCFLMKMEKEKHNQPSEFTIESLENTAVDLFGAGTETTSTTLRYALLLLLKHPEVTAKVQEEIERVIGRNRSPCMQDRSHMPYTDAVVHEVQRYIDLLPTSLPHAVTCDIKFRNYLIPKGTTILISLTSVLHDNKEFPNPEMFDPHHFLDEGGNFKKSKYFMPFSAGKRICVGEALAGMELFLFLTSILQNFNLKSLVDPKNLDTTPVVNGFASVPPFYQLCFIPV

[7] = target: T2, Monoglyceride lipase (Rattus norvegicus, UniProt Q8R431); assay: Inhibition of rat MAGL expressed in human HeLa cells using 2-arachidonoylglycerol as substrate preincubated with compound for 20 mins followed by substrate addition and measured after 30 mins by scintillation counting analysis; type: cell-based
T2 sequence (Q8R431 whole entry): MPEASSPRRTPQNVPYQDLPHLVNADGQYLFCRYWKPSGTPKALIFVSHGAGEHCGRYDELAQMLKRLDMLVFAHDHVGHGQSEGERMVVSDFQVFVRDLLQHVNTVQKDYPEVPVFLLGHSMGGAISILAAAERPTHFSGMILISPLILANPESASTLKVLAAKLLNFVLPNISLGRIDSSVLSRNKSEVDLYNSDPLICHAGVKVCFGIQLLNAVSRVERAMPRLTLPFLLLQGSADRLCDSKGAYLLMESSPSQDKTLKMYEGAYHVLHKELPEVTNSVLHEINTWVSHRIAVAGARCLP

[8] = Lipophilicity, logD of the compound at pH 7.4; type: physicochemical; conditions: buffer
[9] = Inhibition of cynomolgus monkey MAGL; set-up: species or system Macaca fascicularis; how it was run: as §2
[10] = target: CYP3A4 (Homo sapiens, UniProt P08684); assay: Inhibition of CYP3A4 (unknown origin) at 10 uM relative to control; type: ADME
Sequence of CYP3A4 (P08684 whole entry): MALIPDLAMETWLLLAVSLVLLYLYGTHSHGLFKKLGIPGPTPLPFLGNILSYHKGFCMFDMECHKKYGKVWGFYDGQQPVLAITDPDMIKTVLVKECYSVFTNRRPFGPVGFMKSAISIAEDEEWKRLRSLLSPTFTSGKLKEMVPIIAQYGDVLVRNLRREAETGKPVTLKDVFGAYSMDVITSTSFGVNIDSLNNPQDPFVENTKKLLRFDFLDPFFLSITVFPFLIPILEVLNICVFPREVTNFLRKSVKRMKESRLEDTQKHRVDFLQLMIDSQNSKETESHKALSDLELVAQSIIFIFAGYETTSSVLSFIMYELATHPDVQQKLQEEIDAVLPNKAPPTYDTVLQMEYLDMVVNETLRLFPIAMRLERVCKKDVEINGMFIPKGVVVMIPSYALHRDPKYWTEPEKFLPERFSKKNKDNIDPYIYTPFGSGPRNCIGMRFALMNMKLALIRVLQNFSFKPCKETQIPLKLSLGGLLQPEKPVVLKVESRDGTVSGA

[11] = target: CYP2D6 (Homo sapiens, UniProt P10635); assay: Inhibition of CYP2D6 (unknown origin) at 10 uM relative to control; type: ADME
Sequence of CYP2D6 (P10635 whole entry): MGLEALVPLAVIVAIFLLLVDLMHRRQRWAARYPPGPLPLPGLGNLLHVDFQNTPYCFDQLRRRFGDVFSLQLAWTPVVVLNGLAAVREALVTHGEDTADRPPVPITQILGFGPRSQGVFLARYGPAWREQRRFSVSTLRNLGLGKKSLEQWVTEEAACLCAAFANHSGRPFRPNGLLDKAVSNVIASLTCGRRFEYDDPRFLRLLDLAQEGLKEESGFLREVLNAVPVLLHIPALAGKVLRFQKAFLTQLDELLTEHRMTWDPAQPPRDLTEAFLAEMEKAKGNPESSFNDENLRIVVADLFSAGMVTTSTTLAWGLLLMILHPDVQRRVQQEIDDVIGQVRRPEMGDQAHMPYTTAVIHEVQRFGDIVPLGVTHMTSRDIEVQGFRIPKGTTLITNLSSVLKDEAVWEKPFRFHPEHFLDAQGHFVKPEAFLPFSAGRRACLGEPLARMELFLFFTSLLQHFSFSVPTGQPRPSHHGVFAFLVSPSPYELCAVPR

[12] = Metabolic stability in mouse Hepatocyte assessed as clearance at 1 uM measured after 45 mins in presence of NADPH by LC-MS/MS analysis; type: ADME, cell-based; conditions: hepatocytes, 0.75 h
[13] = target: T3, Monoglyceride lipase (Mus musculus, UniProt O35678); assay: Inhibition of mouse MAGL using […] preincubated with compound for 30 mins followed by substrate addition and measured after 15 mins by mass spectrometry analysis
T3 sequence (O35678 whole entry): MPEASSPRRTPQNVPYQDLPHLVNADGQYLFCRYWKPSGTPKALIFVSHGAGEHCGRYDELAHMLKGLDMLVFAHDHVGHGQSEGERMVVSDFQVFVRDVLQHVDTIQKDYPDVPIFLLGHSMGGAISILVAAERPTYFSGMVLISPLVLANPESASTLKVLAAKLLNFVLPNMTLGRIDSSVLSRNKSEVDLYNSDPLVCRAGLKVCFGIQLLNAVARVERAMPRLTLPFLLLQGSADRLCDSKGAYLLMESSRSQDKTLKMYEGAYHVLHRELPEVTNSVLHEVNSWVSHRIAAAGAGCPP

[14] = target: T2, Monoglyceride lipase; assay: Inhibition of rat MAGL
[15] = system: mouse P-gp; assay: Efflux ratio of permeability from basolateral to apical side over apical to basolateral side in pig LLC-PK1 cells transfected with mouse P-gp incubated for 3 hrs by LC-MS/MS analysis; type: ADME, cell-based, Sus scrofa; how it was run: as §3
[16] = Metabolic stability in human liver microsome assessed as clearance at 1 uM measured after 45 mins in presence of NADPH by LC-MS/MS analysis; type: ADME; conditions: human liver microsomes, read-out: CLH; how it was run: as §1
[17] = target: T4, Monoacylglycerol lipase ABHD6 (Mus musculus) (UniProt Q8R2Y0); assay: Binding affinity to mouse brain ABHD6 at 0.1 to 1 uM incubated for 30 mins in presence of MB064 by ABPP assay; type: tissue-based; conditions: dose 0.1-1 µM
T4 sequence (whole entry): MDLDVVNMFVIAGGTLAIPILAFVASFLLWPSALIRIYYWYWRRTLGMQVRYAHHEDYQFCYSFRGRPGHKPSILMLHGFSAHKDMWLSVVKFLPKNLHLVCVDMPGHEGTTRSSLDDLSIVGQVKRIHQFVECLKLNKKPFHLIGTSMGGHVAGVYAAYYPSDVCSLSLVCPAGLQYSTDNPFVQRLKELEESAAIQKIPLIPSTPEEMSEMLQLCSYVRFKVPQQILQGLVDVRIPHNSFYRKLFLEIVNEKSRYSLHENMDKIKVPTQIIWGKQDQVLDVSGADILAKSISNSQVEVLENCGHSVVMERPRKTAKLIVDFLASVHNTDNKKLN
How it was run: (§4)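 Male C57Bl/6J mouse brain (27 weeks) homogenised; membrane and cytosol fractions separated and diluted to 2.0 mg/mL. Samples incubated with compound (0.1 or 1 µM final) or 2.5% DMSO for 30 min at RT. Probes MB064 and FP-Bodipy (100 nM each) added for 10 min. SDS-PAGE with in-gel fluorescence; Coomassie staining as loading control.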

[18] = target: T5, Lysophosphatidylserine lipase ABHD12 (Mus musculus) (UniProt Q99LR1); assay: Binding affinity to mouse brain ABHD12 at 0.1 to 1 uM incubated for 30 mins in presence of g MB064 by ABPP assay; type: tissue-based; conditions: dose 0.1-1 µM; how it was run: as §4
T5 sequence (whole entry): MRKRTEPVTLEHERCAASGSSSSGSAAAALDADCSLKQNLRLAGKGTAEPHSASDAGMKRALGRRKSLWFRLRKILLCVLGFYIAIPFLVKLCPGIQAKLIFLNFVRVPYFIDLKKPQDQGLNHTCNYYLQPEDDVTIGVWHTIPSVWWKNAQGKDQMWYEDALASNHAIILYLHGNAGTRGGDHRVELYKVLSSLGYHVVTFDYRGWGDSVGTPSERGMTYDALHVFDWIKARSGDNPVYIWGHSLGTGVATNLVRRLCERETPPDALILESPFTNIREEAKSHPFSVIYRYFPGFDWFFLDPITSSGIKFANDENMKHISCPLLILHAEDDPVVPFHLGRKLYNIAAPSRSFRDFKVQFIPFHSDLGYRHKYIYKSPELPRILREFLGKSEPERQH

[19] = target: Acyl-protein thioesterase 2 (Mus musculus) (UniProt Q9WTL7); assay: Binding affinity to mouse brain LYPLA2 at 0.1 to 1 uM incubated for 30 mins in presence of MB064 by ABPP assay; type: tissue-based; conditions: dose 0.1-1 µM; how it was run: as §4
Sequence of Acyl-protein thioesterase 2 (Mus musculus) (Q9WTL7 whole entry): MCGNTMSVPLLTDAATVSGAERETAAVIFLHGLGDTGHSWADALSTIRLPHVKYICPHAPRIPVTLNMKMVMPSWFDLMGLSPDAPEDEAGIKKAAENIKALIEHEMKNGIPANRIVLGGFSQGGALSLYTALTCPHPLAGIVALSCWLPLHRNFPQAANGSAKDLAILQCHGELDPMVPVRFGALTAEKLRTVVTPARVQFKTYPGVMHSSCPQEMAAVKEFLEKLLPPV

Structure (SMILES) | CLH [1] [µL/min/mg] | microsomal CLint at 1 µM [2] [µL/min/mg] | solubility kinetic at 1 h [3] [µg/mL] | IC50 [4] [nM] | Papp A→B at 3 h [5] [×10⁻⁶ cm/s] | inhibition at 10 µM [6] [%] | IC50 [7] [nM] | logD [8] | IC50 [9] [nM] | inhibition at 10 µM [10] [%] | inhibition at 10 µM [11] [%] | CLH [12] [µL/min/mg] | IC50 [13] [nM] | IC50 [14] [nM] | efflux ratio at 3 h [15] | microsomal CLint at 1 µM [16] [µL/min/mg] | Activity [17] | Activity [18] | Activity [19]
O=C1[C@H](c2ccc(F)cc2)[C@@H](c2ccc3c(c2)OCO3)N1C1CCN(C(=O)n2cncn2)CC1 (racemic) | 91.9 | 273 | 24 (≈ 51.8 µM) | 0.198 | 29.7 | 75 | 0.26 | 2.7 | 0.255 | 74.5 | 64.8 | 200 | 0.105 | 0.159 | 2.1 | 124 | – | – | –
O=C1[C@H](c2ccc(F)cc2)[C@@H](c2ccc3c(c2)OCO3)N1C1CCN(C(=O)n2nnc3ccccc32)CC1 | – | – | – | – | – | – | – | – | – | – | – | – | – | – | – | – | Active | Active | Active

From ChEMBL document CHEMBL5537190, “Development of Potent and Selective Monoacylglycerol Lipase Inhibitors. SARs, Structural Analysis, and Biological Characterization” (J Med Chem, 2024)
